The target in data set [1] is T1, Programmed cell death protein 1/Programmed cell death 1 ligand 1 (Homo sapiens, UniProt Q9NZQ7). Briefly: Inhibition of Ig-tagged PD-1 (unknown origin)/His-tagged PD-L1 (unknown origin) protein-protein interaction preincubated with PD-L1 for 15 mins followed by PD-1 addition measured after 15 mins by HTRF assay. It is filed as protein-complex assay. A general note: TR-FRET usually uses a lanthanide donor and a delayed reading to cut background.

Data set [2] deals with T1, Programmed cell death protein 1/Programmed cell death 1 ligand 1. Nature of the data set: Inhibition of His-tagged PD-1 (unknown origin)/hFc-tagged PD-L1 (unknown origin) protein-protein interaction incubated for 15 mins by HTRF assay. It is filed as protein-complex assay. In short, it runs like this:
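Small molecules were tested as 10-fold dilution series at a constant final 0.2% DMSO. IC50 came from a four-parameter variable-slope fit of normalized data, with three independent repeats.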

The nature of data set [3]: Biodistribution in intestine of NSG mouse xenografted with CHO-K1 cells/CHO cells expressing hPD-L1 at 31.91 +/- 3.05 MBq measured for 60 mins by micro-PET analysis. Format: ADME, organism-based. Particulars: in vivo, 1 h; call rule not given here. Put shortly: (§1)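 Dynamic whole-body μPET/CT ran up to 60 min and was reconstructed by OSEM3D/MAP. Volumes of interest came from fused PET/CT, with uptake normalized to injected dose and volume as %ID/cc.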

Data set [4] can be described thus: Drug metabolism in brain of NSG mouse xenografted with CHO-K1 cells/CHO cells expressing hPD-L1 assessed as accumulation of radiometabolite formation at 31.91 +/- 3.05 MBq measured for 60 mins by micro-PET analysis. It is filed as ADME, tissue-based. Particulars: in vivo, 1 h.
The nature of data set [5]: Biodistribution in kidney of NSG mouse xenografted with CHO-K1 cells/CHO cells expressing hPD-L1 at 31.91 +/- 3.05 MBq measured for 30 to 70 mins by Wizard2 gamma counter analysis. It is filed as ADME, organism-based. The following applies: in vivo, time 30-70 min. Put shortly: (§2)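 Male NSG mice, 8–10 weeks old, carried subcutaneous CHO-K1 and CHO-hPD-L1 xenografts on opposite flanks (1.5 × 10^6 cells each in PBS/matrigel 1:1). Eleven days after inoculation, radiotracer was injected into the lateral tail vein under isoflurane. Organs were collected at 30, 40 and 70 min, wet-weighed and gamma-counted for 30 s. Counts were background- and decay-corrected to injection, expressed as %ID/g.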

Data set [6] in a line: Drug metabolism in white adipose tissue of NSG mouse xenografted with CHO-K1 cells/CHO cells expressing hPD-L1 assessed as accumulation of radiometabolite formation at 31.91 +/- 3.05 MBq measured for 60 mins by micro-PET analysis. Format: ADME, tissue-based. The following applies: in vivo, 1 h.
The nature of data set [7]: Biodistribution in liver of NSG mouse xenografted with CHO-K1 cells/CHO cells expressing hPD-L1 at 31.91 +/- 3.05 MBq measured for 60 mins by micro-PET analysis. It is filed as ADME, organism-based. The following applies: in vivo, 1 h. Put shortly:
as §1

Data set [8] can be described thus: Biodistribution in lung of NSG mouse xenografted with CHO-K1 cells/CHO cells expressing hPD-L1 at 31.91 +/- 3.05 MBq measured for 30 to 70 mins by Wizard2 gamma counter analysis. Format: ADME, organism-based. The following applies: in vivo, time 30-70 min. In short, it runs like this:
as §2

Data set [9] has as its system CHO-K1. Briefly: Biodistribution in CHO-K1 cells xenografted in NSG mouse co-xenografted with CHO cells expressing hPD-L1 at 31.91 +/- 3.05 MBq measured for 60 mins by micro-PET analysis. Format: ADME, organism-based, Cricetulus griseus. Particulars: chinese hamster, in vivo, 1 h. In short, it runs like this:
as §1

A short description of data set [10]: Biodistribution in brain of NSG mouse xenografted with CHO-K1 cells/CHO cells expressing hPD-L1 at 31.91 +/- 3.05 MBq measured for 60 mins by micro-PET analysis. Format: ADME, organism-based. The following applies: in vivo, 1 h. In short, it runs like this: as §1
In data set [11] the test system is CHO-K1. Nature of the data set: Biodistribution in CHO-K1 cells xenografted in NSG mouse co-xenografted with CHO cells expressing hPD-L1 at 31.91 +/- 3.05 MBq measured for 30 to 70 mins by Wizard2 gamma counter analysis. Format: ADME, organism-based, Cricetulus griseus. Particulars: chinese hamster, in vivo, time 30-70 min. In short, it runs like this: as §2

A short description of data set [12]: Stability in human plasma assessed as compound remaining measured for 60 mins by HPLC analysis. Format: ADME, cell-free. Particulars: read-out: Stability. In short, it runs like this:
(§3)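 Formulated radiotracer (25 μL) was incubated in 1250 μL pooled mouse or human plasma at 37 °C. At 0, 15, 30 and 60 min, aliquots were quenched with equal-volume MeCN and centrifuged (4 min, 4 °C, 21,380g). Intact tracer (%) was measured by reversed-phase radio-HPLC.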

Data set [13] is described as follows: Biodistribution in liver of NSG mouse xenografted with CHO-K1 cells/CHO cells expressing hPD-L1 at 31.91 +/- 3.05 MBq measured for 30 to 70 mins by Wizard2 gamma counter analysis. Format: ADME, organism-based. The following applies: in vivo, time 30-70 min. In short, it runs like this: as §2
The nature of data set [14]: Biodistribution in white adipose tissue of NSG mouse xenografted with CHO-K1 cells/CHO cells expressing hPD-L1 at 31.91 +/- 3.05 MBq measured for 60 mins by micro-PET analysis. It is filed as ADME, organism-based. Particulars: in vivo, 1 h. In short, it runs like this: as §1
Data set [15] can be described thus: Biodistribution in kidney of NSG mouse xenografted with CHO-K1 cells/CHO cells expressing hPD-L1 at 31.91 +/- 3.05 MBq measured for 60 mins by micro-PET analysis. Format: ADME, organism-based. Particulars: in vivo, 1 h. In short, it runs like this: as §1
The subject of data set [16] is CHO. Nature of the data set: Biodistribution in CHO cells expressing hPD-L1 xenografted in NSG mouse co-xenografted with CHO-K1 cells at 31.91 +/- 3.05 MBq measured for 60 mins by micro-PET analysis. Format: ADME, organism-based, Cricetulus griseus. The following applies: chinese hamster, in vivo, 1 h. In short, it runs like this: as §1
The nature of data set [17]: Stability in mouse plasma assessed as compound remaining measured for 60 mins by HPLC analysis. The following applies: read-out: Stability. Format: ADME, cell-free. Put shortly: as §3
The test system of data set [18] is CHO. Briefly: Biodistribution in CHO cells expressing hPD-L1 xenografted in NSG mouse co-xenografted with CHO-K1 cells at 31.91 +/- 3.05 MBq measured for 30 to 70 mins by Wizard2 gamma counter analysis. Format: ADME, organism-based, Cricetulus griseus. The following applies: chinese hamster, in vivo, time 30-70 min. Put shortly:
as §2

A short description of data set [19]: Biodistribution in gall bladder of NSG mouse xenografted with CHO-K1 cells/CHO cells expressing hPD-L1 at 31.91 +/- 3.05 MBq measured for 60 mins by micro-PET analysis. It is filed as ADME, organism-based. Particulars: in vivo, 1 h. Put shortly:
as §1

Data set [20] addresses Programmed cell death 1 ligand 1 (Homo sapiens) (UniProt Q9NZQ7). Briefly: Inhibition of [89Zr]Zr-atezolizumab binding from human PD-L1 transfected in CHO cells assessed as radioligand activity at 200 nM preincubated for 30 mins followed by [89Zr]Zr-atezolizumab addition measured after 60 mins by Wizard2 gamma counter analysis (reference value: 8.4 %). It is filed as cell-based. On the set-up: scale not given: the % may be the effect or the level left. Particulars: time 90.0 min.

A short description of data set [21]: Drug uptake in human A-375 cells xenografted in bilateral tumors bearing BALB/c mouse model at ~2.5 MBq measured for 120 mins by autoradiography. The following applies: in vivo, 2 h. It is filed as ADME, cell-based. For orientation: Xenograft models place foreign cells or tissue in a host animal.
Data set [22] in a line: Biodistribution in bilateral tumors bearing BALB/c mouse model assessed as ratio of drug uptake in human A-375 cells expressing PD-L1 to drug uptake in human A-375 cells at ~2.5 MBq measured for 120 mins by autoradiography. The following applies: a-375, 2 h. It is filed as ADME, organism-based, Neoplasm.
Data set [23] is described as follows: Drug uptake in human A-375 cells expressing PD-L1 xenografted in bilateral tumors bearing BALB/c mouse model at ~2.5 MBq measured for 120 mins by autoradiography. It is filed as ADME, cell-based. Particulars: in vivo, 2 h.
The nature of data set [24]: Drug uptake in mouse B16-F10 cells expressing PD-L1 in xenograft model. Format: ADME, cell-based. The following applies: in vivo.
Data set [25] deals with Programmed cell death 1 ligand 1 (Homo sapiens) (UniProt Q9NZQ7). Nature of the data set: Inhibition of [89Zr]Zr-atezolizumab binding from human PD-L1 transfected in CHO cells assessed as radioligand activity at 5000 nM preincubated for 30 mins followed by [89Zr]Zr-atezolizumab addition measured after 60 mins by Wizard2 gamma counter analysis (reference value: 8.4 %). Format: cell-based. Further details: scale not given: the % may be the effect or the level left. The following applies: time 90.0 min.
Chain of Programmed cell death 1 ligand 1 (Homo sapiens) (Q9NZQ7 whole entry): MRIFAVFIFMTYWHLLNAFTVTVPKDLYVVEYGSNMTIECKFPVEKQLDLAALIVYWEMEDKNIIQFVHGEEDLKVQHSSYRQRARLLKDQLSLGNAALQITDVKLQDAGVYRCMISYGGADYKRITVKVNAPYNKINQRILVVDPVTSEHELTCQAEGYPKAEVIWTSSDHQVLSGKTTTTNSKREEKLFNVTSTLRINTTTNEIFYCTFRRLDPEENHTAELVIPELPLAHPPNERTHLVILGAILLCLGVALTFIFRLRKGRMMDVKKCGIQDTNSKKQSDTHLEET

A short description of data set [26]: Biodistribution in bilateral tumors bearing BALB/c mouse model assessed as ratio of drug uptake in human A-375 cells expressing PD-L1 to drug uptake in human A-375 cells at ~7.4 MBq measured for 50 mins by micro-PET imaging analysis. Format: ADME, organism-based, Neoplasm. The following applies: a-375, 50 min.
Data set [27] in a line: Drug uptake in human A-375 cells expressing PD-L1 xenografted in bilateral tumors bearing BALB/c mouse model at ~7.4 MBq measured for 50 mins by micro-PET imaging analysis. The following applies: in vivo. Format: ADME, cell-based.
Data set [28] in a line: Drug uptake in human A-375 cells xenografted in bilateral tumors bearing BALB/c mouse model at ~7.4 MBq measured for 50 mins by micro-PET imaging analysis. It is filed as ADME, cell-based. Particulars: in vivo.

The structures appear in SMILES notation.

T1 sequence (Q15116 whole entry): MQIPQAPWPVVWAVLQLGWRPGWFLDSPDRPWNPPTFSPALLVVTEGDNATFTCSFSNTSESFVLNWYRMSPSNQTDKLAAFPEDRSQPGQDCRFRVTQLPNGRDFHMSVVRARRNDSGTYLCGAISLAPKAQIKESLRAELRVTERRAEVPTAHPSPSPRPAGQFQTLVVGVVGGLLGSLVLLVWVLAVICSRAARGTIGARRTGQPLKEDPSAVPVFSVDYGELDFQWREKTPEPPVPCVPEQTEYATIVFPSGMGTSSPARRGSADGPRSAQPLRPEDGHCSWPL
T1 sequence (Q9NZQ7 whole entry): as the sequence (Q9NZQ7 whole entry) above

In data set [1], `COc1cc(OCc2cccc(-c3ccc4c(c3)OCCO4)c2C)cc(OC)c1CNCCNC(C)=O` showed an IC50 of 6 nM.

As to `N#Cc1cncc(COc2cc(OCc3cccc(-c4ccccc4)c3Br)c(Cl)cc2CN2CCCC[C@H]2C(=O)O)c1`, in data set [2], the IC50 came out at 0.01 nM.

Molecule `N#Cc1cc(COc2cc(OCc3cccc(-c4ccc5c(c4)OCCO5)c3Br)c(Cl)cc2CN2CCCC[C@H]2C(=O)O)ccn1` showed an IC50 in data set [2] of 0.001 nM.

`Cc1c(COc2cc(OCc3ccnc(C#N)c3)c(CN([11CH3])CCO)cc2Cl)cccc1-c1ccc2c(c1)OCCO2`: the Drug uptake entry was “Active” in data set [3]; “Active” in data set [5]; “Active” in [7]; “Active” in data set [8]; below 1.2 %ID/cc in [9]; below 1.2 %ID/cc in data set [10]. The Drug uptake was below 1.5 % ID/g in data set [11]; “Active” in data set [13]; below 1.2 %ID/cc in data set [14]; “Active” in data set [15]; below 1.2 %ID/cc in data set [16]; below 1.5 % ID/g in data set [18]. The Drug uptake result in data set [19] was “Active”. The Drug metabolism entry in [4] and in data set [6] was “Metabolite_Notdetected” in each case. Also, the remaining at 1 h in data set [12] and in [17] was above 99% each time.

For the molecule `CCOC(=O)/C(C#N)=C/c1cccc(C#N)c1`, the Activity in [20] was 0%.

On to `Cc1cc(CN2CCCCC2C(=O)O)ccc1OCc1cccc(-c2ccccc2)c1C` (configuration not stated), for which the IC50 in data set [1] is 6 nM.

Regarding `CCOc1cccc(-c2cccc(COc3cc(OC)c(CNCCNC(C)=O)c(OC)c3)c2C)c1`, in [1], the IC50 came to 110 nM.

With `Cc1c(COc2cc(OCc3cccc(C#N)c3)c(CNCCNC(=O)CO/N=C/[C@H]([18F])[C@@H](O)[C@H](O)[C@H](O)CO)cc2Cl)cccc1-c1ccc2c(c1)OCCO2`, the Drug uptake worked out at 1.38 % ID/g in [21] and 3.98 % ID/g in data set [23]. In addition, the Ratio in data set [22] came out at 2.9.

Molecule `Cc1c(COc2cc(OCc3cccc(OS(=O)(=O)[18F])c3)c(CNC(CO)(CO)CO)cc2Cl)cccc1-c1ccc2c(c1)OCCO2` returned a Drug uptake in data set [24] of 3.33 %ID/ml.

On to `Cc1c(COc2cc(OCc3ccnc(C#N)c3)c(CN(C)[C@H](CO)C(=O)O)cc2Cl)cccc1-c1ccc2c(c1)OCCO2`, for which the Activity in [25] is 4.2%.

Turning to `Cc1c(COc2cc(OCc3ccnc(C#N)c3)c(CN(C)CCO)cc2Cl)cccc1-c1ccc2c(c1)OCCO2`, the Activity in data set [25] was 4.7%.

For the molecule `Cc1c(COc2cc(OCc3cccc(C#N)c3)c(CN3CCN(CCOCCOCCOCC[18F])CC3)cc2Cl)cccc1-c1ccc2c(c1)OCCO2`, the Ratio in data set [26] came out at 3. Further, the values for the Drug uptake in data set [27] and in data set [28] were 3.53 %ID/ml and 1.19 %ID/ml, respectively.

As a reminder, the IC50 is the concentration at which inhibition is half-maximal.

Values taken from ChEMBL document CHEMBL5335834, “Development and In Vivo Evaluation of Small-Molecule Ligands for Positron Emission Tomography of Immune Checkpoint Modulation Targeting Programmed Cell Death 1 Ligand 1” (J Med Chem, 2024).
